Results: ChEMBL document CHEMBL1138203, “Structure-activity relationship analysis of the selective inhibition of transglutaminase 2 by dihydroisoxazoles” (J Med Chem, 2006)

Target: T1, Protein-glutamine gamma-glutamyltransferase (Homo sapiens, UniProt P21980)
T1 sequence (P21980 whole entry): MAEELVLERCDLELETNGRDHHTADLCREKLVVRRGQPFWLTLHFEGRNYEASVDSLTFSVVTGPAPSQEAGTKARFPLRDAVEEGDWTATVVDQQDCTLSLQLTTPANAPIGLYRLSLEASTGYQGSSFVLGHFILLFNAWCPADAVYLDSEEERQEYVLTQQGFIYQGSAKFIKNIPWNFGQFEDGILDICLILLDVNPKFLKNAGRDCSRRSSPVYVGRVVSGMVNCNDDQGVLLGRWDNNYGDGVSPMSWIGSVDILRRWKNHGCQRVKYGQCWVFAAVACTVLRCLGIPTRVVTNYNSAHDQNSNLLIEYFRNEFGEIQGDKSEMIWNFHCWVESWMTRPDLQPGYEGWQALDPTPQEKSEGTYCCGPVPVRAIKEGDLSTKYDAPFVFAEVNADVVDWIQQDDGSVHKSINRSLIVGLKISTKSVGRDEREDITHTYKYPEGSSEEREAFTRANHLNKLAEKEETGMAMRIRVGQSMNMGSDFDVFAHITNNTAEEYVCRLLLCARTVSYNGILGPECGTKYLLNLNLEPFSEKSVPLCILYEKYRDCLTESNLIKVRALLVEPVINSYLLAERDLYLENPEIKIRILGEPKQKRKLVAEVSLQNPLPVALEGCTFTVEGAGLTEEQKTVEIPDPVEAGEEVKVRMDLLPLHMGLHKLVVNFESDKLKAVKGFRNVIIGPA
Assay: Inhibition of human recombinant TG2 expressed in Escherichia coli
Method in brief: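 Enzyme purified to >90%. Inhibitor at 0.001–0.3 mM. Reaction started by adding TG2; NADH loss read at 340 nm. KI and kinh came from fitting progress curves to irreversible-inhibition equations.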

Ki [µM]	SMILES
138	O=C(NCC1CC(Br)=NO1)C1Cc2ccccc2N1C(=O)OCc1ccccc1 (centres undefined)
68	O=C(N[C@@H](Cc1ccc(O)cc1)C(=O)NC[C@@H]1CC(Br)=NO1)OCc1ccccc1
11	O=C(NC[C@@H]1CC(Br)=NO1)[C@@H]1CCCN1C(=O)OCc1cnc2ccccc2c1
34	O=C(NC(Cc1c[nH]c2ccc(O)cc12)C(=O)NCC1CC(Br)=NO1)OCc1cnc2ccccc2c1 (centres undefined)
18	O=C(NC(Cc1c[nH]c2cc(F)ccc12)C(=O)NCC1CC(Br)=NO1)OCc1ccccc1 (centres undefined)
30	O=C(N[C@@H](Cc1ccc(O)cc1)C(=O)NC[C@@H]1CC(Br)=NO1)OCc1cnc2ccccc2c1
18	O=C(NC(Cc1c[nH]c2ccc(F)cc12)C(=O)NCC1CC(Br)=NO1)OCc1cnc2ccccc2c1 (centres undefined)
4	O=C(N[C@@H](Cc1c[nH]c2ccc(F)cc12)C(=O)NCC1CC(Br)=NO1)OCc1cnc2ccccc2c1 (some centres undefined)
1.3	O=C(N[C@@H](Cc1c[nH]c2ccc(F)cc12)C(=O)NC[C@@H]1CC(Br)=NO1)OCc1cnc2ccccc2c1
51	COc1ccc2[nH]cc(CC(NC(=O)OCc3cnc4ccccc4c3)C(=O)NCC3CC(Br)=NO3)c2c1 (centres undefined)
22	O=C(NC(Cc1c[nH]c2ncccc12)C(=O)NCC1CC(Br)=NO1)OCc1ccccc1 (centres undefined)
41	O=C(N[C@@H](Cc1ccc(O)cc1)C(=O)NCC1CC(Br)=NO1)OCc1cnc2ccccc2c1 (some centres undefined)
99	O=C(NC(Cc1c[nH]c2cccc(F)c12)C(=O)NCC1CC(Br)=NO1)OCc1ccccc1 (centres undefined)
19	O=C(NC(Cc1c[nH]c2ccc(F)cc12)C(=O)NCC1CC(Br)=NO1)OCc1ccccc1 (centres undefined)
